Source: ChEMBL document CHEMBL1130064, “Substituted N-phenylisothioureas: potent inhibitors of human nitric oxide synthase with neuronal isoform selectivity” (J Med Chem, 1997)

Assays:
[1] = biological target: T1, Nitric oxide synthase, inducible (Homo sapiens, UniProt P35228); test: Inhibitory activity against human inducible nitric oxide synthase (iNOS).
In short: (§1)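 Purified human enzymes were used, with iNOS purified from the DLD-1 colorectal adenocarcinoma line. Percent inhibition was measured at three or more inhibitor concentrations and converted to inhibition constants (Ki).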

Nitric oxide synthase 1 [2] = biological target: T2, Nitric oxide synthase 1 (Homo sapiens, UniProt P29475); test: Inhibitory activity against human neuronal nitric oxide synthase in brain (nNOS).; type: tissue-based
T2 sequence (P29475 whole entry): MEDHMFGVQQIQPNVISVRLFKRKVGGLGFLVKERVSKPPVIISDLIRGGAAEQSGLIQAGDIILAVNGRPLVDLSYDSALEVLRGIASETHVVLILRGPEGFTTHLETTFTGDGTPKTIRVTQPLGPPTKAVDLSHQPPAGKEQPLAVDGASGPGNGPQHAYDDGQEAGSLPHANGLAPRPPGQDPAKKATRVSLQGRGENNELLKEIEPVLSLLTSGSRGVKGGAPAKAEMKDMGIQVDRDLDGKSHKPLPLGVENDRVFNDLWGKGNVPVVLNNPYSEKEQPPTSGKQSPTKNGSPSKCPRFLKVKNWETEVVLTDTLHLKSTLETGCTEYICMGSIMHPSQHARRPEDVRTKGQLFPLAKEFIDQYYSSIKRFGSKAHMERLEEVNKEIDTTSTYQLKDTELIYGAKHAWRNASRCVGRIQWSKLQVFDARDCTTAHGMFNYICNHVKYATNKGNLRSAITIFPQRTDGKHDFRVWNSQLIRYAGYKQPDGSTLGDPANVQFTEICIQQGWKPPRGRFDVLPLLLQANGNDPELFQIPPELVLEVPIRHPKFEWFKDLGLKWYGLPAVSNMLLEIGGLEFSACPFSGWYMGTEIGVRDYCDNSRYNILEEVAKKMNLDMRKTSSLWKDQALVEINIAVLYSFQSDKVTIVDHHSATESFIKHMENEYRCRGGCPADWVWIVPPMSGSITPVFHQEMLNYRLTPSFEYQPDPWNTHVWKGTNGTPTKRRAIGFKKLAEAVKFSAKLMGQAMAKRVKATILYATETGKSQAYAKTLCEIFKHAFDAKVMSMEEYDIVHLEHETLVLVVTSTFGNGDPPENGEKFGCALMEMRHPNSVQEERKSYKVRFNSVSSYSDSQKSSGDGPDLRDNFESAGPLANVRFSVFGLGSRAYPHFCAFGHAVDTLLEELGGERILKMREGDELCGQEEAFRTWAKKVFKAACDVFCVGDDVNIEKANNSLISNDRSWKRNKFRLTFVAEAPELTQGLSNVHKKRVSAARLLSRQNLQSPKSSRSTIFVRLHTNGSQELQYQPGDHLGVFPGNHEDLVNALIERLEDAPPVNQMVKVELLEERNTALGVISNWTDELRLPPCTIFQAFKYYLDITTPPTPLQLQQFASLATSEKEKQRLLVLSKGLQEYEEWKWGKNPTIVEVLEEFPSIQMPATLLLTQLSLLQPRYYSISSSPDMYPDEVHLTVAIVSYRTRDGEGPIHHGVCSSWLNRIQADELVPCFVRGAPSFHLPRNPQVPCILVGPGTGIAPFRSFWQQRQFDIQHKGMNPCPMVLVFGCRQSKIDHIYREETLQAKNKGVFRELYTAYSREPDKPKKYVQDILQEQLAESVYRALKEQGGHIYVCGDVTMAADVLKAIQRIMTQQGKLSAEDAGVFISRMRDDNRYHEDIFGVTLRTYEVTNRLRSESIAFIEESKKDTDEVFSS

Nitric oxide synthase 3 = biological target: T3, Nitric oxide synthase 3 (Homo sapiens, UniProt P29474); test: Inhibitory activity against human vascular endothelial nitric oxide synthase.; in short: as §1
T3 sequence (P29474 whole entry): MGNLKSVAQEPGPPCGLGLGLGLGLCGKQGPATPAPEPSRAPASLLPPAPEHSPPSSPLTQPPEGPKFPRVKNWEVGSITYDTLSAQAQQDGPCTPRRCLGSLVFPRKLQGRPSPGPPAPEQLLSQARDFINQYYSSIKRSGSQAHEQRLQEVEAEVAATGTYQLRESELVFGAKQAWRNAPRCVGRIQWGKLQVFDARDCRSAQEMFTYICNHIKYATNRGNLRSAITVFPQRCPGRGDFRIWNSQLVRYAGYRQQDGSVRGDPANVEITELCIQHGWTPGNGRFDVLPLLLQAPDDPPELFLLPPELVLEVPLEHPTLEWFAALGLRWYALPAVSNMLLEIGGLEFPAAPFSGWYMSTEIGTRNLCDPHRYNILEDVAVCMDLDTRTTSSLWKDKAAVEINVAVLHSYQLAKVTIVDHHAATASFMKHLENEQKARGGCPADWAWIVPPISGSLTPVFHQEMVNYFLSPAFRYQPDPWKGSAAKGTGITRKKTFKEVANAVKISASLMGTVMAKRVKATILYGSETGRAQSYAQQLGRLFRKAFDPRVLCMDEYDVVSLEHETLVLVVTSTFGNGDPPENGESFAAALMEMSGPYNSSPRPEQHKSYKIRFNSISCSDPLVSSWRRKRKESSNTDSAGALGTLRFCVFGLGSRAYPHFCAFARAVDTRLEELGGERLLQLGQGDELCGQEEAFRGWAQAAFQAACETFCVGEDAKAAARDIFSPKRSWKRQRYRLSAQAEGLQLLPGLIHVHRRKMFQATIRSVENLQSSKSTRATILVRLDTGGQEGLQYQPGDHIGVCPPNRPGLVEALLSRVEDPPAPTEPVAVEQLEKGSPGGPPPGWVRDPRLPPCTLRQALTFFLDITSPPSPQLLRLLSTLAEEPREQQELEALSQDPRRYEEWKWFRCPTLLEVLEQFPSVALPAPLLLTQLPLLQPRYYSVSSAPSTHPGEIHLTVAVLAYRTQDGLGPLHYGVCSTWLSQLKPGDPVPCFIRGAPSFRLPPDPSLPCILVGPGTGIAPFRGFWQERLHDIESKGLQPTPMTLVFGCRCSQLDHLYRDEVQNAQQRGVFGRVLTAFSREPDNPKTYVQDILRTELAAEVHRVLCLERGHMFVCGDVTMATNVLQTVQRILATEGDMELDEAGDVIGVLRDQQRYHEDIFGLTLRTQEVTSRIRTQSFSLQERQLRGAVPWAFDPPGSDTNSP

[3] = biological target: T1, Nitric oxide synthase, inducible; test: Percent inhibition of Human inducible Nitric Oxide Synthase (iNOS) at a concentration of 25 uM; conditions: at 25 µM
In short: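 Human iNOS purified from the DLD-1 colorectal adenocarcinoma cell line. Percent inhibition of the enzyme was measured with test compound present.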

[4] = biological target: T4, Nitric oxide synthase 3 (Homo sapiens) (UniProt P29474); test: Percent inhibition of human Vascular Endothelial nitric oxide synthase at a concentration of 25 uM; conditions: at 25 µM
T4 sequence (whole entry): T3 sequence (P29474 whole entry)

[5] = Clearance was determined; type: ADME, organism-based; conditions: in vivo
[6] = Michaelis-Menten constant was determined; type: ADME
In short: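 Human nNOS conversion of L-arginine to L-citrulline was measured over a range of arginine with inhibitor at 0, 150 and 300 nM. Velocities were fitted to V = Vmax[S]/{[S] + Km(1 + [I]/Ki)} to give Km.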

[7] = The half life was determined; type: ADME
Nitric oxide synthase 1 [8] = biological target: T2, Nitric oxide synthase 1; test: Percent inhibition of human Neuronal nitric oxide synthase in brain (nNOS) at a concentration of 25 uM; type: tissue-based; conditions: at 25 µM
Nitric oxide synthase 1 [9] = biological target: T2, Nitric oxide synthase 1; test: Percent inhibition of human Neuronal nitric oxide synthase at a concentration of 25 uM; conditions: at 25 µM

T1 sequence (P35228 whole entry): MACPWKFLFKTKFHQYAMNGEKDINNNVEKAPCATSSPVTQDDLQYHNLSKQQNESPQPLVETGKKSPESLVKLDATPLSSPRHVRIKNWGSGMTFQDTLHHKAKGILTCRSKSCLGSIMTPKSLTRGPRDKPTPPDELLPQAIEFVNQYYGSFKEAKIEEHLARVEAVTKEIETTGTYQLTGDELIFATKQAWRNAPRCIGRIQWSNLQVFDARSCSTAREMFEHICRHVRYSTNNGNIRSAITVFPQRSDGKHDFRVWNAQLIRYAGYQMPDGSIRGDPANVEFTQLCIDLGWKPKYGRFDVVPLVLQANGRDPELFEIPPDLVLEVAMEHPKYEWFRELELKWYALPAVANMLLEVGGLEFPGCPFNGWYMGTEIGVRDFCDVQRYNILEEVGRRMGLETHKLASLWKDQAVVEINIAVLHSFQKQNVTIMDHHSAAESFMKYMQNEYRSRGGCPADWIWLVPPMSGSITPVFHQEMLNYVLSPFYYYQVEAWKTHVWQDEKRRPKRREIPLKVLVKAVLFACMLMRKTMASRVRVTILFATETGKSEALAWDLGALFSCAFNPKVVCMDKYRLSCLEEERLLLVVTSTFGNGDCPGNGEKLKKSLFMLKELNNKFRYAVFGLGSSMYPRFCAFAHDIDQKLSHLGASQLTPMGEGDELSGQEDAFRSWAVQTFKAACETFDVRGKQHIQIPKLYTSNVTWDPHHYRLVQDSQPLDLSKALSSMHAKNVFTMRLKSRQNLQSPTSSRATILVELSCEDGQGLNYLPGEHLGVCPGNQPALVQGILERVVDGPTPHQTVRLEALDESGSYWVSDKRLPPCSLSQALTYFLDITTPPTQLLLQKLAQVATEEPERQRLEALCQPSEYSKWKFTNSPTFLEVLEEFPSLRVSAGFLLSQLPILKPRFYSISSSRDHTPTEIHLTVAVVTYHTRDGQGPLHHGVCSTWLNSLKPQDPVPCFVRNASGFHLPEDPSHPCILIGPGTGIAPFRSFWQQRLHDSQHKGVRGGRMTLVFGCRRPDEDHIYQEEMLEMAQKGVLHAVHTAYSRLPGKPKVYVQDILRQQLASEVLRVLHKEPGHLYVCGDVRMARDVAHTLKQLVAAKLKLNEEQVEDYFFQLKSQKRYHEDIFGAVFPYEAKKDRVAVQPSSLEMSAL

| SMILES | Ki [1] | Ki (Nitric oxide synthase 1 [2]) | Ki (Nitric oxide synthase 3) | inhibition [3] | further results |
| --- | --- | --- | --- | --- | --- |
| CC(C)SC(=N)Nc1ccc(C(F)(F)F)cc1 | – | 29 µM | – | 0% | inhibition [4]: 0% |
| CCSC(=N)Nc1ccccc1C(F)(F)F | – | – | 18 µM | – | – |
| CSC(=N)Nc1ccc(C(F)(F)F)cc1 | – | 4.6 µM | 31 µM | 0% | – |
| CCSC(=N)Nc1ccccc1C(C)C | – | 1.1 µM | – | – | – |
| CCSC(=N)Nc1ccccn1 | 23 µM | – | 17 µM | – | – |
| CSC(=N)Nc1ccc(Cl)cc1 | 42 µM | 0.57 µM | 2.6 µM | – | – |
| N=C(Nc1ccc(C(F)(F)F)cc1)SCc1ccccc1 | – | – | – | 0% | inhibition (Nitric oxide synthase 1 [8]): 11%; inhibition [4]: 0% |
| CSC(=N)Nc1ccc([N+](=O)[O-])cc1 | – | 3.3 µM | 17 µM | 0% | – |
| CCSC(=N)Nc1cccnc1 | 23 µM | – | 7 µM | – | – |

Now from value to compound, other results behind:

| Ki [1] | Ki (Nitric oxide synthase 1 [2]) | Ki (Nitric oxide synthase 3) | inhibition [3] | SMILES | further results |
| --- | --- | --- | --- | --- | --- |
| 4.2 µM | 0.14 µM | 0.9 µM | – | CCSC(=N)Nc1ccc(Cl)cc1 | – |
| – | 64 µM | – | 4% | CCCSC(=N)Nc1ccc(C(F)(F)F)cc1 | inhibition [4]: 0% |
| 0.87 µM | 0.12 µM | 0.4 µM | – | CCSC(=N)Nc1ccccc1 | – |
| 55 µM | 0.7 µM | 17 µM | – | CCSC(=N)Nc1ccc(OC(F)(F)F)cc1 | – |
| 37 µM | – | – | – | CCSC(=N)Nc1ccc(C(F)(F)F)cc1.Cl | Clearance [5]: 93.3 mL/min/kg; Km [6]: 2 µM; half-life ([7]; read-out: T1/2 alpha): 4 min; half-life ([7]; read-out: T1/2 beta): 31 min |
| 63 µM | – | – | – | CCOC(=O)c1ccc(NC(=N)SCC)cc1 | – |
| 54 µM | 0.66 µM | 9.1 µM | – | CCSC(=N)Nc1ccc([N+](=O)[O-])cc1 | – |
| 22 µM | 0.8 µM | 16 µM | – | CCSC(=N)Nc1ccncc1 | – |
| – | – | – | 0% | CCCCSC(=N)Nc1ccc(C(F)(F)F)cc1 | inhibition (Nitric oxide synthase 1 [9]): 0%; inhibition [4]: 0% |
| 25 µM | – | – | – | CCSC(=N)Nc1ccc(C(C)C)cc1 | – |
| – | 58 µM | – | 0% | CCSC(=N)Nc1ccc(C(=O)O)cc1 | inhibition [4]: 14% |
